Source: PMC9586281 (Proceedings of the National Academy of Sciences of the …, 2022)

How the values were obtained:
[1] = required plasmid transfection for cellular introduction; cited from earlier work
FOXP3:NFAT = conditions: cited from earlier work
[2] = system: Treg cell-mediated suppression of Tcon cell proliferation; experiment: Ex vivo suppression assay; type: cell-based, mice; conditions: Treg cells pretreated with peptide, 72 h coculture with Tcon cells
LZCC FOXP3 (T182-M337) = molecular target: T1, LZCC FOXP3 (T182-M337) (Homo sapiens, UniProt Q9BZS1); experiment: Fluorescence polarization analysis; type: binding; conditions: FPA, 50 nM FITC-labeled peptide, 1× PBS pH 8, 1-15 min room temperature
T1 sequence (Q9BZS1 182-336 limits assumed): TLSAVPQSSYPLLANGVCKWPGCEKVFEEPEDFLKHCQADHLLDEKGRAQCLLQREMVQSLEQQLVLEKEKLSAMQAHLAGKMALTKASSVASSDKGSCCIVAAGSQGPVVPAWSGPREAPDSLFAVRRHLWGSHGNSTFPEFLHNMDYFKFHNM
Method in brief: (§1)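 Solution-phase fluorescence polarization using recombinant truncated FOXP3 as the binding partner. Equilibrium binding constants were determined for stapled peptides and for their native unstapled peptide controls.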

ΔN FOXP3 (T182-P431) = molecular target: T2, ΔN FOXP3 (T182-P431) (Homo sapiens, UniProt Q9BZS1); experiment: Fluorescence polarization analysis; type: binding; conditions: FPA, 50 nM FITC-labeled peptide, 1× PBS pH 8, 1-15 min room temperature
T2 sequence (Q9BZS1 182-431): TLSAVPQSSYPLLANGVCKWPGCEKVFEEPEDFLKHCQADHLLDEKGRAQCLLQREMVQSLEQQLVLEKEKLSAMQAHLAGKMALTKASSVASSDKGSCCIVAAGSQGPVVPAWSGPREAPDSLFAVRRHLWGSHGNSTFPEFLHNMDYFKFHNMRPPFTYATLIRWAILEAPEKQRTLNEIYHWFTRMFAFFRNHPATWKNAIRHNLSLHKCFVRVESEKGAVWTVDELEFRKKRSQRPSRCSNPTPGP
Method in brief: as §1

KD, LZCC FOXP3 (LZCC FOXP3 (T182-M337))	KD, ΔN FOXP3 (ΔN FOXP3 (T182-P431))	Substance	Cell permeability [1]	Inhibition of FOXP3:NFAT (FOXP3:NFAT)	Inhibition of Treg cell-mediated suppression of target proliferation [2]
–	–	FOXP3 393–403: nonstructured peptide spanning a loop domain and the Wing1 region of the FKH domain of FOXP3 (KCFVRVESEKG; UniProt Q9BZS1 393-403, looked up, fragment)	not cell permeable	partially inhibit FOXP3:NFAT	–
no binding	no binding	FOXP3(229-259): native, unstapled peptide control of hFOXP3 residues 229-259 (RAQCLLQREMVQSLEQQLVLEKEKLSAMQAH; UniProt Q9BZS1 229-259, looked up, fragment)	–	–	no ability to prevent Treg cell–mediated suppression of Tcon cell proliferation
